The values that follow come from ChEMBL document CHEMBL3046654, “Penoxsulam--structure-activity relationships of triazolopyrimidine sulfonamides” (Bioorg Med Chem, 2009).

Structures are written as SMILES.

For one data set, the system named is Ipomoea hederacea. As to the kind of experiment: Post-emergence herbicidal activity against Ipomoea hederacea (ivy-leaved morning glory) compound treated as foliar application measured after 2 weeks.
Conditions: not given
The class given is functional. In a few lines: (§1)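 Greenhouse post-emergence foliar screen in 64 cm² pots. Seed treatments were used on some species to aid germination. Plants were grown 7–21 days at 23–29 °C day/22–28 °C night under a 15 h photoperiod. Sprayed at 2–12 cm height and the 1–4 true leaf stage.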
`COc1nc(F)cc2nc(NS(=O)(=O)c3c(Cl)cccc3Cl)nn12` had a GR80 of 62 ppm.
The compound `COc1ncc(Cl)c2nc(NS(=O)(=O)c3c(Cl)cccc3Cl)nn12` yielded a GR80 of 1 ppm.

The next data set deals with Veronica hederifolia. As to the kind of experiment: Post-emergence herbicidal activity against Veronica hederifolia compound treated as foliar application measured after 2 weeks.
Conditions: not given
The class given is functional. In a few lines: as §1
Compound `COc1nc(F)cc2nc(NS(=O)(=O)c3c(Cl)cccc3Cl)nn12` yielded a GR80 of 62 ppm.
The compound `COc1ncc(Cl)c2nc(NS(=O)(=O)c3c(Cl)cccc3Cl)nn12` came in with a GR80 of 1 ppm.

For a further data set, the system named is Abutilon theophrasti. As to the kind of experiment: Post-emergence herbicidal activity against Abutilon theophrasti (velvetleaf) compound treated as foliar application measured after 2 weeks. The class given is functional.
Conditions: not given
The essentials:
as §1
Regarding `COc1nc(F)cc2nc(NS(=O)(=O)c3c(Cl)cccc3Cl)nn12`, the GR80 was 62 ppm.
On the same count and under the same terms, in the case of `COc1ncc(Cl)c2nc(NS(=O)(=O)c3c(Cl)cccc3Cl)nn12` it was 1 ppm.

A further data set concerns Amaranthus retroflexus. Kind of data set: Post-emergence herbicidal activity against Amaranthus retroflexus compound treated as foliar application measured after 2 weeks. The class given is functional.
Conditions: not given
The essentials: as §1
`COc1nc(F)cc2nc(NS(=O)(=O)c3c(Cl)cccc3Cl)nn12` returned a GR80 of 62 ppm.
Same read-out and setting: in the case of `COc1ncc(Cl)c2nc(NS(=O)(=O)c3c(Cl)cccc3Cl)nn12` it was 1 ppm.

A further data set relates to Ipomoea. Kind of data set: Post-emergence herbicidal activity against Ipomoea spp. compound treated as foliar application measured after 2 weeks. The class given is functional.
Conditions: not given
The essentials:
as §1
Regarding `COc1nc(F)cc2nc(NS(=O)(=O)c3c(Cl)cccc3Cl)nn12`, the GR80 turned out to be 62 ppm.
On the same count and under the same terms, under `COc1ncc(Cl)c2nc(NS(=O)(=O)c3c(Cl)cccc3Cl)nn12` stands 1 ppm.

Another data set deals with Helianthus. Kind of data set: Post-emergence herbicidal activity against Helianthus spp. compound treated as foliar application measured after 2 weeks. The class given is functional.
Conditions: not given
In a few lines:
as §1
`COc1nc(F)cc2nc(NS(=O)(=O)c3c(Cl)cccc3Cl)nn12` registered a GR80 of 62 ppm.
Regarding `COc1ncc(Cl)c2nc(NS(=O)(=O)c3c(Cl)cccc3Cl)nn12`, the GR80 worked out at 1 ppm.

The next data set concerns Chenopodium album. Kind of data set: Post-emergence herbicidal activity against Chenopodium album compound treated as foliar application measured after 2 weeks. The class given is functional.
Conditions: not given
The essentials: as §1
Compound `COc1nc(F)cc2nc(NS(=O)(=O)c3c(Cl)cccc3Cl)nn12` gave a GR80 of 62 ppm.
Still for that read-out and setting: under `COc1ncc(Cl)c2nc(NS(=O)(=O)c3c(Cl)cccc3Cl)nn12` stands 1 ppm.

Another data set deals with Datura stramonium. As to the kind of experiment: Post-emergence herbicidal activity against Datura stramonium compound treated as foliar application measured after 2 weeks.
Conditions: not given
The class given is functional. In a few lines:
as §1
In the case of `COc1nc(F)cc2nc(NS(=O)(=O)c3c(Cl)cccc3Cl)nn12`, the GR80 turned out to be 62 ppm.
Same read-out and setting: in the case of `COc1ncc(Cl)c2nc(NS(=O)(=O)c3c(Cl)cccc3Cl)nn12` it was 1 ppm.

A further data set deals with Xanthium strumarium. Kind of data set: Post-emergence herbicidal activity against Xanthium strumarium (cocklebur) compound treated as foliar application measured after 2 weeks. The class given is functional.
Conditions: not given
The essentials:
as §1
The compound `COc1nc(F)cc2nc(NS(=O)(=O)c3c(Cl)cccc3Cl)nn12` came in with a GR80 of 62 ppm.
On the same count and under the same terms, in the case of `COc1ncc(Cl)c2nc(NS(=O)(=O)c3c(Cl)cccc3Cl)nn12` it was 1 ppm.

Test system in the next data set: not listed separately
Kind of data set: Inhibition of acetolactatae synthase. The note with it: read-out: I50. In a few lines:
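Barley ALS: etiolated shoots of 5–6 d old Hector Spring barley homogenized at 0–4 °C in 20 mM HEPES pH 7.2, 1 mM EDTA, 5 mM DTT, then 33% (NH4)2SO4 cut. Reaction: 20 mM HEPES pH 7.2, 5 mM MgCl2, 0.25 mM TPP, FAD, 22.5 mM pyruvate, 0.7% DMSO final, 37 °C, 30 min. Acid decarboxylation to acetoin, then creatine/1-naphthol colour read at 530 nm. Reported as I50 (nM).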
In the case of `COc1nc(F)cc2nc(NS(=O)(=O)c3c(Cl)cccc3Cl)nn12`, the IC50 was determined as 27 nM.
Still for that read-out and setting: in the case of `COc1ncc(Cl)c2nc(NS(=O)(=O)c3c(Cl)cccc3Cl)nn12` it was 0.6 nM.

Another data set deals with Avena fatua. Kind of data set: Post-emergence herbicidal activity against Avena fatua compound treated as foliar application measured after 2 weeks. The class given is functional.
Conditions: not given
In a few lines:
as §1
`COc1nc(F)cc2nc(NS(=O)(=O)c3c(Cl)cccc3Cl)nn12`: the GR80 is given as 8 ppm.
Same read-out and setting: in the case of `COc1ncc(Cl)c2nc(NS(=O)(=O)c3c(Cl)cccc3Cl)nn12` it was 4 ppm.

The next data set has as its system Oryza sativa. As to the kind of experiment: Phytotoxicity against Oryza sativa (rice). As to conditions: in vivo. The class given is organism-based.
Take `COc1nc(F)cc2nc(NS(=O)(=O)c3c(Cl)cccc3Cl)nn12`: the GR20 is listed as 8 ppm.
Still for that read-out and setting: in the case of `COc1ncc(Cl)c2nc(NS(=O)(=O)c3c(Cl)cccc3Cl)nn12` it was 4 ppm.

A further data set concerns Digitaria sanguinalis. As to the kind of experiment: Post-emergence herbicidal activity against Digitaria sanguinalis (hairy crabgrass) compound treated as foliar application measured after 2 weeks.
Conditions: not given
The class given is functional. In a few lines:
as §1
In the case of `COc1nc(F)cc2nc(NS(=O)(=O)c3c(Cl)cccc3Cl)nn12`, the GR80 turned out to be 8 ppm.
The same measure, in the same setting: under `COc1ncc(Cl)c2nc(NS(=O)(=O)c3c(Cl)cccc3Cl)nn12` stands 4 ppm.

A further data set relates to Sorghum halepense. Kind of data set: Post-emergence herbicidal activity against Sorghum halepense (Johnson grass) compound treated as foliar application measured after 2 weeks.
Conditions: not given
The class given is functional. In a few lines:
as §1
Consider `COc1nc(F)cc2nc(NS(=O)(=O)c3c(Cl)cccc3Cl)nn12`, for which the GR80 is reported as 8 ppm.
Same read-out and setting: in the case of `COc1ncc(Cl)c2nc(NS(=O)(=O)c3c(Cl)cccc3Cl)nn12` it was 4 ppm.

A further data set has as its system Setaria faberi. Kind of data set: Post-emergence herbicidal activity against Setaria faberi (Giant Foxtail) compound treated as foliar application measured after 2 weeks. The class given is functional.
Conditions: not given
In a few lines: as §1
As for `COc1nc(F)cc2nc(NS(=O)(=O)c3c(Cl)cccc3Cl)nn12`, the GR80 stood at 8 ppm.
`COc1ncc(Cl)c2nc(NS(=O)(=O)c3c(Cl)cccc3Cl)nn12`: the GR80 turned out to be 4 ppm.

A further data set deals with Echinochloa crus-galli. As to the kind of experiment: Post-emergence herbicidal activity against Echinochloa crus-galli (barnyard grass) compound treated as foliar application measured after 2 weeks.
Conditions: not given
The class given is functional. In a few lines:
as §1
In the case of `COc1nc(F)cc2nc(NS(=O)(=O)c3c(Cl)cccc3Cl)nn12`, the GR80 was 8 ppm.
Same read-out and setting: under `COc1ncc(Cl)c2nc(NS(=O)(=O)c3c(Cl)cccc3Cl)nn12` stands 4 ppm.

Another data set concerns Alopecurus. Kind of data set: Post-emergence herbicidal activity against Alopecurus spp. compound treated as foliar application measured after 2 weeks. The class given is functional.
Conditions: not given
The essentials:
as §1
Turning to `COc1nc(F)cc2nc(NS(=O)(=O)c3c(Cl)cccc3Cl)nn12`, the GR80 was 8 ppm.
Still for that read-out and setting: in the case of `COc1ncc(Cl)c2nc(NS(=O)(=O)c3c(Cl)cccc3Cl)nn12` it was 4 ppm.

Another data set relates to Fallopia convolvulus. Kind of data set: Post-emergence herbicidal activity against Fallopia convolvulus compound treated as foliar application measured after 2 weeks.
Conditions: not given
The class given is functional. The essentials:
as §1
Regarding `COc1nc(F)cc2nc(NS(=O)(=O)c3c(Cl)cccc3Cl)nn12`, the GR80 stood at 62 ppm.
Same read-out and setting: in the case of `COc1ncc(Cl)c2nc(NS(=O)(=O)c3c(Cl)cccc3Cl)nn12` it was 1 ppm.

The next data set has as its system Stellaria media. As to the kind of experiment: Post-emergence herbicidal activity against Stellaria media compound treated as foliar application measured after 2 weeks. The class given is functional.
Conditions: not given
The essentials:
as §1
The compound `COc1nc(F)cc2nc(NS(=O)(=O)c3c(Cl)cccc3Cl)nn12` had a GR80 of 62 ppm.
As to `COc1ncc(Cl)c2nc(NS(=O)(=O)c3c(Cl)cccc3Cl)nn12`, the GR80 is reported as 1 ppm.
